Laboratory results taken from ChEMBL document CHEMBL1131157, “Potent and selective non-cysteine-containing inhibitors of protein farnesyltransferase” (J Med Chem, 1998).

Key:
[1] = molecular target: Protein farnesyltransferase (Bos taurus, UniProt P29702+P49355); test: In vitro inhibition of farnesyltransferase from bovine brain
[2] = tested on: NIH3T3; test: (§1) Inhibition of Ha-Ras processing in NIH3T3 Ras transformed cells.; format: functional, cell-based, Homo sapiens; details: Mus musculus
Procedure, shortened: (§2)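 Subconfluent Ras-transformed NIH3T3 cells dosed with compounds; lysates boiled 5 min in Laemmli buffer, resolved on 15% Tris-glycine gel, blotted to nitrocellulose, probed with anti-Ras antibody Y13-238; bands by ECL, quantified by densitometry. Single determinations unless limits given; assay reliability ±50-100%.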

[3] = tested on: NIH3T3; test: as §1; format: functional, Homo sapiens; details: Mus musculus, read-out: ED50 (the source's name); procedure, shortened: as §2

Row | SMILES | IC50 [1] [nM] | EC50 [2] [nM] | EC50 [3] [nM]
1 | CSCC[C@H](NC(=O)c1ccc(NC(=O)c2ccncc2)cc1-c1ccccc1)C(=O)O | > 1000 |  | 
2 | CSCC[C@H](NC(=O)c1ccc(NCc2cccnc2)cc1-c1ccccc1C)C(=O)O | 1.5 |  | 
3 | CSCC[C@H](NC(=O)c1ccc(CS(=O)(=O)c2cccnc2)cc1-c1ccccc1)C(=O)O | 550 |  | 
4 | CSCC[C@H](NC(=O)c1ccc(NC(=O)c2cccnc2)cc1-c1ccccc1C)C(=O)O | 1.6 |  | 
5 | CCc1ccccc1-c1cc(COc2cccnc2)ccc1C(=O)N[C@@H](CCSC)C(=O)O | 0.35 | < 100 | 
6 | CSCC[C@H](NC(=O)c1ccc(NCc2cccnc2)cc1-c1ccccc1)C(=O)O | 20 | 40000 | 
7 | CSCC[C@H](NC(=O)c1ccc(OCc2cccnc2)cc1-c1ccccc1)C(=O)O | 6.6 |  | 
8 | CSCC[C@H](NC(=O)c1ccc(COc2cccnc2)cc1-c1ccccc1C)C(=O)O | 0.4 | 350 | 
9 | CSCC[C@H](NC(=O)c1ccc(CSc2cccnc2)cc1-c1ccccc1)C(=O)O | 10 | 10000 | 
10 | CSCC[C@@H](NC(=O)c1ccc(CNc2cccnc2)cc1-c1ccccc1)C(=O)O | 140 |  | 
11 | CSCC[C@H](NC(=O)c1ccc(CSc2cccnc2)cc1-c1ccccc1C)C(=O)O | 0.69 |  | 
12 | CSCC[C@H](NC(=O)c1ccc(COc2cccnc2)cc1-c1ccccc1C(F)(F)F)C(=O)O | 0.5 | 300 | 
13 | CSCC[C@H](NC(=O)c1ccc(NC[C@@H](N)CS)cc1-c1ccccc1)C(=O)O |  |  | 1000
14 | CSCC[C@H](NC(=O)c1ccc(COc2cccnc2)cc1-c1ccccc1Cl)C(=O)O | 0.61 | 400 | 
15 | CSCC[C@H](NC(=O)c1ccc(COc2cccnc2)cc1-c1ccc(C)cc1)C(=O)O | 360 |  | 
16 | COc1ccc(-c2cc(COc3cccnc3)ccc2C(=O)N[C@@H](CCSC)C(=O)O)cc1 | 230 |  | 
17 | CSCC[C@H](NC(=O)c1ccc(COc2cccnc2)cc1-c1ccccc1)C(=O)O | 4.3 | 5000 | 
18 | COc1cccc(-c2cc(COc3cccnc3)ccc2C(=O)N[C@@H](CCSC)C(=O)O)c1 | 12 |  | 
19 | NC(=O)CC[C@H](NC(=O)c1ccc(COc2cccnc2)cc1-c1ccccc1)C(=O)O | 48 |  | 
20 | CSCC[C@H](NC(=O)c1ccc(CNc2cccnc2)cc1-c1ccccc1)C(=O)O | 6.8 | 10000 | 
21 | COCC[C@H](NC(=O)c1ccc(COc2cccnc2)cc1-c1ccccc1)C(=O)O | 1000 |  | 
22 | CSCC[C@H](NC(=O)c1ccc(NC(=O)c2cccnc2)cc1-c1ccccc1)C(=O)O | 70 | 50000 | 
23 | CCCC[C@H](NC(=O)c1ccc(COc2cccnc2)cc1-c1ccccc1)C(=O)O | > 1000 |  | 
24 | CS(=O)(=O)CC[C@H](NC(=O)c1ccc(CNc2cccnc2)cc1-c1ccccc1)C(=O)O | 17 |  | 100000
25 | CSCC[C@@H](C(=O)O)N(C)C(=O)c1ccc(CNc2cccnc2)cc1-c1ccccc1 | 160 |  | 100000
26 | COC(=O)[C@H](CCSC)NC(=O)c1ccc(NC[C@@H](N)CS)cc1-c1ccccc1 |  |  | 200
27 | CSCC[C@H](NC(=O)c1ccc(COc2cccnc2)cc1-c1cccc(C)c1)C(=O)O | 5.4 |  | 
28 | CSCC[C@H](NC(=O)c1ccc(NC(=O)c2ccccn2)cc1-c1ccccc1)C(=O)O | > 1000 |  | 
29 | CSC[C@H](NC(=O)c1ccc(COc2cccnc2)cc1-c1ccccc1)C(=O)O | > 1000 |  | 
30 | COc1ccccc1-c1cc(COc2cccnc2)ccc1C(=O)N[C@@H](CCSC)C(=O)O | 3.3 | 10000 | 
